Measurements published in paper PMC10694828 (RSC Advances, 2023).

How the values were obtained:
recombinant human MAO-A = biological target: T1, recombinant human MAO-A (Homo sapiens, UniProt P21397); assay: MAO-A inhibition, continuous assay with kynuramine; type: biochemical; details: for remaining activity at 10 µM: read-out: Residual activity at 10 μM (%) MAO-A
T1 sequence (P21397 1-527): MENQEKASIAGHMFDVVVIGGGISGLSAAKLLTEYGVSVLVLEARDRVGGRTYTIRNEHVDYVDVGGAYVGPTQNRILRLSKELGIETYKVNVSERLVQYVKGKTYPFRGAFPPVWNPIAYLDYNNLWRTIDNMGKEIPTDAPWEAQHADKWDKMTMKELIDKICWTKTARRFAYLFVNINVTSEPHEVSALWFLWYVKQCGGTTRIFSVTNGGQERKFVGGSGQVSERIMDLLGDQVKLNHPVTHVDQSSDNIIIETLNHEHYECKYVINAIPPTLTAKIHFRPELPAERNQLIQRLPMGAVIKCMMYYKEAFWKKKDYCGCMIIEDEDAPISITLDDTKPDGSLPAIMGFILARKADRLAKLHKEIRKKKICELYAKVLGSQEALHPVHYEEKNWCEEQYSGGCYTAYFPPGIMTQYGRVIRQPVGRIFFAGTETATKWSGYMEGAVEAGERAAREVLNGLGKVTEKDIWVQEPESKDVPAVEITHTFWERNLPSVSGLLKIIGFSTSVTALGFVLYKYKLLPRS

MAO-B [1] = biological target: T2, MAO-B (Homo sapiens, UniProt P27338); assay: MAO-B inhibition, continuous assay with benzylamine; type: biochemical; details: for SI (selectivity index for MAO-B compared to MAO-A): (IC50 of MAO-A)/(IC50 of MAO-B); for remaining activity at 10 µM: read-out: Residual activity at 10 μM (%) MAO-B
T2 sequence (P27338 1-520): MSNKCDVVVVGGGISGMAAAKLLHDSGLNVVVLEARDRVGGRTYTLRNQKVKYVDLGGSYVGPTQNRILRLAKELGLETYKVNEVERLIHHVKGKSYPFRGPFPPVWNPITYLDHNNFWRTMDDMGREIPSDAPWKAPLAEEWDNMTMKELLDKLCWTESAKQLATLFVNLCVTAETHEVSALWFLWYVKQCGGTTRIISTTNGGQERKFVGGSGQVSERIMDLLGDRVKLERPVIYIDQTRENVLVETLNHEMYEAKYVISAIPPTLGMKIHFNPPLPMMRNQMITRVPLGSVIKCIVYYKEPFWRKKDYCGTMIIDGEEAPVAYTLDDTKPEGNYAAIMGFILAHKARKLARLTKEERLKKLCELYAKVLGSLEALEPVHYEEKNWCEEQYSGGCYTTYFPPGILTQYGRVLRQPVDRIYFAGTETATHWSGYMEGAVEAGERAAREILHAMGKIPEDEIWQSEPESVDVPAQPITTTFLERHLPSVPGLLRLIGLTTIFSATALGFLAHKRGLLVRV

MAO-B [2] = biological target: T2, MAO-B; assay: Reversibility of MAO-B inhibition by dialysis; type: biochemical; details: for Reversibility of MAO-B inhibition: dialysis; for Relative MAO-B activity, undialyzed (AU) / Relative MAO-B activity, dialyzed (AD): ~2.0 times IC50, 30 min preincubation; for Relative MAO-B activity, dialyzed (AD): dialyzed 6 h with two buffer changes
MAO-B [3] = biological target: T2, MAO-B; assay: Enzyme kinetics of MAO-B inhibition; type: biochemical; details: for Inhibition type for MAO-B: Lineweaver–Burk plots
Summary of the method: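 Recombinant human MAO-B. Activity was followed continuously by absorbance at 250 nm with benzylamine as substrate at five concentrations (0.0375–0.60 […]). Three inhibitor concentrations were tested against each substrate level. The inhibition pattern and Ki came from Lineweaver–Burk plots and from secondary plots of slope versus inhibitor concentration.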

PAMPA for BBB permeation = type: in vitro ADME; details: for Papp: PAMPA; for Experimental Pe / Prediction (CNS permeation): PAMPA-BBB
Summary of the method: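 Passive BBB permeation by PAMPA on a filter membrane with 0.45 micron pores, 125 microns thick. Drug concentrations in donor, receiver and reference wells were measured by UV spectroscopy. Pe (10−6 cm s−1) was calculated as […]. Pe > 4.00 was classed CNS+ (high permeation).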

Structure (SMILES)	IC50 (recombinant human MAO-A) [nM]	remaining activity at 10 µM (recombinant human MAO-A) [%]	IC50 (MAO-B [1]) [nM]	SI (selectivity index for MAO-B compared to MAO-A) (MAO-B [1])	remaining activity at 10 µM (MAO-B [1]) [%]	Reversibility of MAO-B inhibition (MAO-B [2])	Relative MAO-B activity, undialyzed (AU) (MAO-B [2]) [%]	Relative MAO-B activity, dialyzed (AD) (MAO-B [2]) [%]	Ki (MAO-B [3]) [nM]	Inhibition type for MAO-B (MAO-B [3])	Papp (PAMPA for BBB permeation) [×10⁻⁶ cm/s]	Experimental Pe (PAMPA for BBB permeation)	Prediction (CNS permeation) (PAMPA for BBB permeation)
O=C1Nc2ccccc2/C1=N/N=Cc1ccc(OCc2ccccc2)cc1 [ISB1, (3Z)-3-((4-(benzyloxy)benzylidene)hydrazineylidene)indolin-2-one]	6824 ± 49	38.78 ± 0.25	124 ± 7	55.03	-8.77 ± 0.14	reversible	31.61	83.77	55 ± 10	competitive	4.93 ± 0.13	higher than 4.0 ×10^−6 cm s^−1	CNS+ (Pe (10^−6 cm s^−1) > 4.00: CNS+ (high permeation))
O=C1Nc2ccc(Br)cc2C1=NN=Cc1ccc(OCc2cccc(F)c2)cc1 [ISFB2]	> 40000	88.5 ± 1.38	16000 ± 308	>2.49	57.6 ± 1.1	–	–	–	–	–	–	–	–
O=C1Nc2ccc(F)cc2C1=NN=Cc1ccc(OCc2ccccc2)cc1 [ISB3]	> 40000	74.5 ± 0.95	13900 ± 204	>2.87	59.6 ± 1.11	–	–	–	–	–	–	–	–

The next compounds have a lower IC50 (recombinant human MAO-A) than those just listed; values first:

IC50 (recombinant human MAO-A) [nM]	remaining activity at 10 µM (recombinant human MAO-A) [%]	IC50 (MAO-B [1]) [nM]	SI (selectivity index for MAO-B compared to MAO-A) (MAO-B [1])	remaining activity at 10 µM (MAO-B [1]) [%]	Reversibility of MAO-B inhibition (MAO-B [2])	Relative MAO-B activity, undialyzed (AU) (MAO-B [2]) [%]	Relative MAO-B activity, dialyzed (AD) (MAO-B [2]) [%]	Ki (MAO-B [3]) [nM]	Inhibition type for MAO-B (MAO-B [3])	Papp (PAMPA for BBB permeation) [×10⁻⁶ cm/s]	Experimental Pe (PAMPA for BBB permeation)	Structure (SMILES)	Prediction (CNS permeation) (PAMPA for BBB permeation)
678 ± 6	4.17 ± 0.32	135 ± 2	–	-3.03 ± 0.24	reversible	31.42	79.32	69 ± 25	competitive	4.09 ± 0.24	higher than 4.0 ×10^−6 cm s^−1	O=C1Nc2ccccc2/C1=N/N=Cc1ccc(OCc2cccc(F)c2)cc1 [ISFB1, (3Z)-3-((4-((3-fluorobenzyl)oxy)benzylidene)hydrazineylidene)indolin-2-one]	CNS+ (Pe (10^−6 cm s^−1) > 4.00: CNS+ (high permeation))
1570 ± 48	4.84 ± 1.61	540 ± 29	2.91	1.99 ± 0.86	–	–	–	–	–	–	–	O=C1Nc2ccccc2C1=NN=Cc1cccc(OCc2ccccc2)c1 [ISBB1]	–
